Assay results from ChEMBL document CHEMBL4229376, “Optimization of the pharmacokinetic properties of potent anti-trypanosomal triazine derivatives” (Eur J Med Chem, 2018).
Activity calls are given as the source filed them. The calls are words filed in the database; no cut-off is given here.

How the values were obtained:
Trypanosoma cruzi = experiment: Antitrypanosomal activity against nifurtimox-sensitive Trypanosoma cruzi Tulahuen CL2 infected in human MRC5 SV2 cells assessed as reduction in parasite burden after 168 hrs by CPRG and Nonidet based spectrophotometric analysis; type: functional, organism-based; conditions: Tulahuen CL2, MRC-5 SV2, 168 h
[1] = Cytotoxicity against human MRC5 SV2 cells after 72 hrs by resazurin dye-based fluorimetric analysis; type: cell-based; conditions: MRC-5 SV2, 72 h
Plasmodium falciparum = experiment: Antiplasmodial activity against chloroquine-resistant Plasmodium falciparum K1 infected in human erythrocytes after 72 hrs by Malstat reagent-based spectrophotometric analysis; type: functional, organism-based; conditions: K1, 72 h
[2] = tested on: Trypanosoma brucei brucei; experiment: Antitrypanosomal activity against suramin-sensitive Trypanosoma brucei brucei Squib 427 after 72 hrs by resazurin dye-based fluorimetric analysis; type: functional, organism-based; conditions: Squib 427, 72 h
Leishmania infantum = experiment: Antileishmanial activity against Leishmania infantum MHOM/MA (BE)/67 amastigotes infected in primary peritoneal mouse macrophages after 120 hrs by giemsa staining-based microscopic analysis; type: functional, organism-based; conditions: MHOM/MA (BE)/67, 120 h
Peritoneal macrophage = experiment: Cytotoxicity against mouse primary peritoneal macrophages after 72 hrs by resazurin dye-based fluorimetric analysis; type: cell-based
[3] = Drug metabolism in human plasma assessed as parent compound remaining after 30 mins by UPLC/MS/ESI analysis; type: ADME, cell-free; conditions: for remaining at 0.5 h: read-out: Stability
[4] = Drug metabolism in human plasma assessed as parent compound remaining after 15 mins by UPLC/MS/ESI analysis; type: ADME, cell-free; conditions: for remaining at 0.25 h: read-out: Stability
[5] = Drug metabolism in mouse liver microsomes assessed as CYP450 mediated compound […] by measuring parent compound remaining at 5 uM after 60 mins in presence of NADPH by UPLC/MS/ESI analysis; type: ADME; conditions: read-out: Stability
[6] = Drug metabolism in mouse liver microsomes assessed as CYP450 mediated compound […] by measuring parent compound remaining at 5 uM after 15 mins in presence of NADPH by UPLC/MS/ESI analysis; type: ADME; conditions: read-out: Stability
[7] = Drug metabolism in mouse liver microsomes assessed as UGT mediated compound […] by measuring parent compound remaining at 5 uM after 30 mins in presence of UDPGA by UPLC/MS/ESI analysis; type: ADME; conditions: 0.5 h
In short: (§1)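 Metabolic stability was run with mouse liver microsomal fraction (S9) and read as percent parent compound remaining over incubation time. Diclofenac served as the reference compound.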

[8] = Drug metabolism in mouse liver microsomes assessed as CYP450 mediated compound […] by measuring parent compound remaining at 5 uM after 30 mins in presence of NADPH by UPLC/MS/ESI analysis; type: ADME; conditions: read-out: Stability
[9] = Drug metabolism in human liver microsomes assessed as CYP450 mediated compound […] by measuring parent compound remaining at 5 uM after 15 mins in presence of NADPH by UPLC/MS/ESI analysis; type: ADME; conditions: read-out: Stability
[10] = Drug metabolism in human liver microsomes assessed as CYP450 mediated compound […] by measuring parent compound remaining at 5 uM after 30 mins in presence of NADPH by UPLC/MS/ESI analysis; type: ADME; conditions: read-out: Stability
[11] = Drug metabolism in mouse liver microsomes assessed as UGT mediated compound […] by measuring parent compound remaining at 5 uM after 15 mins in presence of UDPGA by UPLC/MS/ESI analysis; type: ADME; conditions: 0.25 h; in short: as §1
[12] = Drug metabolism in human liver microsomes assessed as CYP450 mediated compound […] by measuring parent compound remaining at 5 uM after 60 mins in presence of NADPH by UPLC/MS/ESI analysis; type: ADME; conditions: read-out: Stability
[13] = Drug metabolism in human plasma assessed as parent compound remaining after 1440 mins by UPLC/MS/ESI analysis; type: ADME, cell-free; conditions: for remaining at 24 h: read-out: Stability
In short: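 Compound incubated in human plasma for 24 h at 37 °C, and the fraction of parent compound remaining was determined.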

[14] = Drug metabolism in mouse liver microsomes assessed as UGT mediated compound […] by measuring parent compound remaining at 5 uM after 60 mins in presence of UDPGA by UPLC/MS/ESI analysis; type: ADME; conditions: 1 h; in short: as §1
[15] = Drug metabolism in human liver microsomes assessed as UGT mediated compound […] by measuring parent compound remaining at 5 uM after 15 mins in presence of UDPGA by UPLC/MS/ESI analysis; type: ADME; conditions: read-out: Stability
[16] = Drug metabolism in human liver microsomes assessed as UGT mediated compound […] by measuring parent compound remaining at 5 uM after 60 mins in presence of UDPGA by UPLC/MS/ESI analysis; type: ADME; conditions: read-out: Stability
[17] = Drug metabolism in human plasma assessed as parent compound remaining after 60 mins by UPLC/MS/ESI analysis; type: ADME, cell-free; conditions: read-out: Stability
[18] = Drug metabolism in human liver microsomes assessed as UGT mediated compound […] by measuring parent compound remaining at 5 uM after 30 mins in presence of UDPGA by UPLC/MS/ESI analysis; type: ADME; conditions: read-out: Stability
[19] = tested on: Trypanosoma brucei brucei; experiment: Antitrypanosomal activity against Trypanosoma brucei brucei Squib 427 infected in Swiss mouse assessed as mean survival days at 10 mg/kg, ip administered as single dose for 5 days; type: functional
In short: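 Acute mouse infection model with T. b. brucei. Dosing ran for 5 days after infection, orally or intraperitoneally, once or twice daily. Groups were 3 mice each, with vehicle-treated infected controls. The read-out was mean survival time in days, plus the number of survivors on day 14 post-infection.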

[20] = tested on: Trypanosoma brucei brucei; experiment: Antitrypanosomal activity against Trypanosoma brucei brucei Squib 427 assessed as reduction in parasite growth at 7 to 14 times IC50 after 18 to 48 hrs resazurin dye-based fluorimetric analysis; type: functional, organism-based
In short: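 In vitro time course of T. b. brucei growth in the presence of compound, with parasite growth expressed as % of control.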

[21] = tested on: Trypanosoma brucei brucei; experiment: Antitrypanosomal activity against Trypanosoma brucei brucei Squib 427 infected in Swiss mouse assessed as mouse survival at 10 mg/kg, ip administered as single dose for 5 days and measured on day 14 post infection; type: functional, organism-based
In short: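 Acute T. b. brucei mouse infection model. Dosing was PO or IP at 10–50 mg/kg, once (SID) or twice (BID) daily for 5 days after infection, with 3 mice per group. […] Read-outs were mean survival time and survivors on day 14 post infection.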

Compound | IC50 (Plasmodium falciparum) [µM] | IC50 [2] [µM] | IC50 (Leishmania infantum) [µM] | IC50 (Trypanosoma cruzi) [µM] | IC50 [1] [µM] | IC50 (Peritoneal macrophage) [µM] | also measured
CC1CS(=O)(=O)CCN1/N=C/c1ccc([N+](=O)[O-])o1 (configuration not stated) [NIFURTIMOX] | – | – | – | 0.9 | – | – | –
Cc1ccc(Oc2nc(N)nc(Nc3ccc(F)cc3)n2)cc1 | > 64 | 0.4 | 32.5 | > 64 | > 64 | 32 | remaining at 0.5 h [3]: 94%; remaining at 0.25 h [4]: 104%; remaining at 1 h, 5 µM [5]: 10.5%; remaining at 0.25 h, 5 µM [6]: 57%; Stability [7]: 104%; remaining at 0.5 h, 5 µM [8]: 28%; remaining at 0.25 h, 5 µM [9]: 107%; remaining at 0.5 h, 5 µM [10]: 99%; Stability [11]: 91%; remaining at 1 h, 5 µM [12]: 113%; remaining at 24 h [13]: 95%; Stability [14]: 110%; remaining at 0.25 h, 5 µM [15]: 96%; remaining at 1 h, 5 µM [16]: 94%; remaining at 1 h [17]: 101%; remaining at 0.5 h, 5 µM [18]: 105%
Cc1cc(C)c(Oc2nc(N)nc(Oc3ccc(F)cc3)n2)c(C)c1 | > 64 | 4.3 | 8.1 | > 64 | > 64 | 8 | –
Cc1cc(C)c(Oc2nc(N)nc(Nc3cc(F)cc(F)c3)n2)c(C)c1 | 17.4 | 1.3 | 8.1 | 2.3 | 4.4 | 8 | –
Cc1ccc(Oc2nc(N)nc(Nc3ccccc3)n2)cc1 | > 64 | 1.1 | 32.5 | > 64 | > 64 | 32 | –
Cc1cc(C)c(Oc2ncnc(Nc3ccccc3)n2)c(C)c1 | 31.5 | 32.5 | 24 | 8.2 | 17.8 | 32 | –
Cc1cc(C)c(Oc2ncnc(Nc3ccc(F)cc3)n2)c(C)c1 | 29.6 | 31.1 | 10.8 | 7.9 | 8 | > 64 | –
Cc1cc(C)c(Oc2nc(Nc3ccc(F)cc3)nc(N3CCCCC3)n2)c(C)c1 | 5.4 | 8.2 | 8.1 | 2.4 | > 64 | 32 | –
O=C(O)Cc1ccccc1Nc1c(Cl)cccc1Cl [DICLOFENAC] | – | – | – | – | – | – | Stability [7]: 28%; Stability [11]: 38%; Stability [14]: 30%
Cc1ccc(C(=O)Nc2ccc(S(=O)(=O)O)c3cc(S(=O)(=O)O)cc(S(=O)(=O)O)c23)cc1NC(=O)c1cccc(NC(=O)Nc2cccc(C(=O)Nc3cc(C(=O)Nc4ccc(S(=O)(=O)O)c5cc(S(=O)(=O)O)cc(S(=O)(=O)O)c45)ccc3C)c2)c1 [SURAMIN] | – | – | – | – | – | – | MST [19]: > 7 days; Activity [20]: Active; Activity [21]: Active
Nc1nc(Nc2ccc(F)cc2)nc(Sc2ccc(F)cc2)n1 | > 64 | > 64 | 8.1 | 6.9 | > 64 | 8 | –
Cc1cc(C)c(Oc2nc(N)nc(Nc3c(F)cccc3F)n2)c(C)c1 | > 64 | > 64 | 32.5 | > 64 | > 64 | 32 | –
CC/C(=C(\c1ccccc1)c1ccc(OCCN(C)C)cc1)c1ccccc1 [TAMOXIFEN] | – | – | – | – | 10.2 | – | –

More lines, main results first:

IC50 (Plasmodium falciparum) [µM] | IC50 [2] [µM] | IC50 (Leishmania infantum) [µM] | Compound | IC50 (Trypanosoma cruzi) [µM] | IC50 [1] [µM] | IC50 (Peritoneal macrophage) [µM] | also measured
8.3 | 7.9 | 9.5 | Cc1cc(F)cc(C)c1Nc1nc(N)nc(Nc2ccc(C#N)cc2)n1 | 7.9 | 23.7 | 32 | –
51.7 | 0.5 | 27.3 | Cc1ccc(Oc2nc(N)nc(Nc3ccc(F)cc3)n2)c(Cl)c1 | 7.8 | > 64 | 32 | Stability ([3]; 0.5 h): 124%; Stability ([4]; 0.25 h): 121%; remaining at 1 h, 5 µM [5]: 1.4%; remaining at 0.25 h, 5 µM [6]: 25%; Stability [7]: 109%; remaining at 0.5 h, 5 µM [8]: 6%; remaining at 0.25 h, 5 µM [9]: 90%; remaining at 0.5 h, 5 µM [10]: 87%; Stability [11]: 108%; remaining at 1 h, 5 µM [12]: 67%; remaining at 24 h [13]: 100%; Stability [14]: 113%; remaining at 0.25 h, 5 µM [15]: 88%; remaining at 1 h, 5 µM [16]: 79%; remaining at 1 h [17]: 117%; remaining at 0.5 h, 5 µM [18]: 88%
20.2 | 10.9 | 24 | CNc1nc(Nc2ccc(F)cc2)nc(Oc2c(C)cc(C)cc2C)n1 | 7.8 | > 64 | 32 | –
> 64 | – | > 64 | Cc1ccc(Oc2nc(N)nc(Nc3ccc(C#N)cc3)n2)cc1 | 8 | > 64 | > 64 | –
26.4 | 39.8 | 32.5 | N#Cc1ccc(Nc2nc(N)nc(Nc3ccc(F)cc3)n2)cc1 | 9 | > 64 | 32 | –
26.6 | 1.5 | 8.1 | Cc1cc(C)c(Oc2nc(N)nc(Nc3ccc(Cl)cc3)n2)c(C)c1 | 3.1 | 6.4 | 8 | –
> 64 | 2.8 | > 64 | Nc1nc(Nc2ccc(F)cc2)nc(Nc2ccc(F)cc2)n1 | > 64 | > 64 | > 64 | –
> 64 | > 64 | > 64 | Cc1ccc(Nc2nc(N)nc(Nc3ccc(C#N)cc3)n2)cc1 | > 64 | > 64 | > 64 | –
> 64 | 9.1 | 32.5 | Cc1ccc(Nc2nc(N)nc(Nc3c(Br)cc(C)cc3Br)n2)cc1 | > 64 | 8.1 | 32 | –
29.8 | 7.7 | 50.8 | Cc1ccc(Nc2nc(N)nc(Nc3ccc(C#N)cc3)n2)c(Cl)c1 | > 64 | > 64 | > 64 | –
> 64 | 7.1 | > 64 | Cc1cc(Br)c(Nc2nc(N)nc(Nc3ccc(F)cc3)n2)c(Br)c1 | > 64 | 6.7 | > 64 | –
> 64 | 0.3 | > 64 | Cc1cc(C)c(Oc2nc(N)nc(Nc3ccc(F)cc3)n2)c(C)c1 | > 64 | > 64 | > 64 | remaining at 0.5 h [3]: 104%; remaining at 0.25 h [4]: 100%; remaining at 1 h, 5 µM [5]: 0.3%; remaining at 0.25 h, 5 µM [6]: 22%; Stability [7]: 102%; remaining at 0.5 h, 5 µM [8]: 4%; remaining at 0.25 h, 5 µM [9]: 53%; remaining at 0.5 h, 5 µM [10]: 33%; Stability [11]: 94%; remaining at 1 h, 5 µM [12]: 13%; Stability ([13]; 24 h): 151%; Stability [14]: 112%; remaining at 0.25 h, 5 µM [15]: 95%; remaining at 1 h, 5 µM [16]: 91%; remaining at 1 h [17]: 115%; remaining at 0.5 h, 5 µM [18]: 118%
8.8 | 6.9 | 8.1 | Cc1cc(C)c(Oc2nc(N)nc(Nc3ccc(C(F)(F)F)cc3)n2)c(C)c1 | 2.4 | 6.5 | 8 | –
